Assay results published in ChEMBL document CHEMBL1152825, “Pseudomonas aeruginosa may accumulate drug resistance mechanisms without losing its ability to cause bloodstream infections” (2007).
Converted amounts (≈) assume the structure as drawn.

Assays:
Pseudomonas aeruginosa [1] = experiment: Antibacterial activity against Pseudomonas aeruginosa clinical isolates assessed as resistant rate by macrodilution technique; assay type: functional
Pseudomonas aeruginosa [2] = experiment: Antibacterial activity against Pseudomonas aeruginosa clinical isolate by macrodilution technique; assay type: functional
Pseudomonas aeruginosa [3] = experiment: Antibacterial activity against wild type Pseudomonas aeruginosa PAO1 by macrodilution technique; assay type: functional
Method in brief: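 Wild-type reference strain PAO1. MIC by agar macrodilution on Mueller-Hinton agar with calibrated divalent cations. It served as the baseline for defining a ≥fourfold MIC increase in clinical isolates, and as the expression reference in RT-PCR.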

Pseudomonas aeruginosa [4] = experiment: Antibacterial activity against beta-lactams resistant Pseudomonas aeruginosa isolate expressing MexXY-OprM pump by macrodilution technique; assay type: functional
Method in brief: (§1)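 MICs by agar macrodilution on Mueller-Hinton agar with calibrated divalent cations. Isolates were graded susceptible, intermediate or resistant by CLSI breakpoints. Resistance was defined as a ≥fourfold MIC rise over reference strain PAO1. Resistance mechanisms were assigned by RT-PCR (PAO1-derived overexpressing mutants as controls) and gene complementation.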

Pseudomonas aeruginosa [5] = experiment: Antibacterial activity against beta-lactams resistant Pseudomonas aeruginosa isolate expressing AmpC, MexXY-OprM pump by macrodilution technique; assay type: functional; method in brief: as §1
Pseudomonas aeruginosa [6] = experiment: Antibacterial activity against beta-lactams resistant OprD-deficient Pseudomonas aeruginosa isolate by macrodilution technique; assay type: functional; method in brief: as §1
Pseudomonas aeruginosa [7] = experiment: Antibacterial activity against beta-lactams resistant Pseudomonas aeruginosa isolate expressing PSE-1, MexXY-OprM pump by macrodilution technique; assay type: functional; method in brief: as §1
Pseudomonas aeruginosa [8] = experiment: Antibacterial activity against beta-lactams resistant Pseudomonas aeruginosa isolate expressing AmpC, PSE-1, MexXY-OprM pump by macrodilution technique; assay type: functional; method in brief: as §1
Pseudomonas aeruginosa [9] = experiment: Antibacterial activity against beta-lactams resistant Pseudomonas aeruginosa isolate expressing PSE-1 by macrodilution technique; assay type: functional; method in brief: as §1
Pseudomonas aeruginosa [10] = experiment: Antibacterial activity against beta-lactams resistant Pseudomonas aeruginosa isolate expressing AmpC, MexAB-OprM pump by macrodilution technique; assay type: functional
Method in brief: as §1, with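 “Bloodstream P. aeruginosa isolates from patients in six French teaching hospitals (1999–2004). MICs” for “MICs”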

Pseudomonas aeruginosa [11] = experiment: Antibacterial activity against beta-lactams resistant Pseudomonas aeruginosa isolate expressing MexAB-OprM pump by macrodilution technique; assay type: functional; method in brief: as §1
Pseudomonas aeruginosa [12] = experiment: Antibacterial activity against beta-lactams resistant Pseudomonas aeruginosa isolate expressing MexAB-OprM pump, MexXY-OprM pump by macrodilution technique; assay type: functional; method in brief: as §1
Pseudomonas aeruginosa [13] = experiment: Antibacterial activity against beta-lactams resistant Pseudomonas aeruginosa isolate expressing AmpC, MexXY-OprM pump, TEM-2 by macrodilution technique; assay type: functional; method in brief: as §1
Pseudomonas aeruginosa [14] = experiment: Antibacterial activity against beta-lactams resistant Pseudomonas aeruginosa isolate expressing OXA2 by macrodilution technique; assay type: functional; method in brief: as §1
Pseudomonas aeruginosa [15] = experiment: Antibacterial activity against beta-lactams resistant Pseudomonas aeruginosa isolate expressing AmpC, MexAB-OprM pump, MexXY-OprM pump by macrodilution technique; assay type: functional; method in brief: as §1
Pseudomonas aeruginosa [16] = experiment: Antibacterial activity against beta-lactams resistant Pseudomonas aeruginosa isolate expressing MexXY-OprM pump, TEM-2 by macrodilution technique; assay type: functional; method in brief: as §1
Pseudomonas aeruginosa [17] = experiment: Antibacterial activity against beta-lactams resistant Pseudomonas aeruginosa isolate expressing AmpC by macrodilution technique; assay type: functional; method in brief: as §1
Pseudomonas aeruginosa [18] = experiment: Antibacterial activity against Pseudomonas aeruginosa clinical isolates assessed as susceptible rate by macrodilution technique; assay type: functional
Pseudomonas aeruginosa [19] = experiment: Antibacterial activity against wild type Pseudomonas aeruginosa isolate by macrodilution technique; assay type: functional; method in brief: as §1
Pseudomonas aeruginosa [20] = experiment: Antibacterial activity against fluoroquinolone-resistant Pseudomonas aeruginosa isolate with GyrA mutant by macrodilution technique

Compound | Activity (Pseudomonas aeruginosa [1]) [%] | MIC50 (Pseudomonas aeruginosa [2]) [µg/mL] | MIC90 (Pseudomonas aeruginosa [2]) [µg/mL] | MIC (Pseudomonas aeruginosa [3]) [µg/mL] | MIC (Pseudomonas aeruginosa [4]) [µg/mL] | MIC (Pseudomonas aeruginosa [5]) [µg/mL] | MIC (Pseudomonas aeruginosa [6]) [µg/mL] | MIC (Pseudomonas aeruginosa [7]) [µg/mL] | MIC (Pseudomonas aeruginosa [8]) [µg/mL] | MIC (Pseudomonas aeruginosa [9]) [µg/mL] | MIC (Pseudomonas aeruginosa [10]) [µg/mL] | MIC (Pseudomonas aeruginosa [11]) [µg/mL] | MIC (Pseudomonas aeruginosa [12]) [µg/mL] | MIC (Pseudomonas aeruginosa [13]) [µg/mL] | MIC (Pseudomonas aeruginosa [14]) [µg/mL] | MIC (Pseudomonas aeruginosa [15]) [µg/mL] | MIC (Pseudomonas aeruginosa [16]) [µg/mL] | MIC (Pseudomonas aeruginosa [17]) [µg/mL] | Activity (Pseudomonas aeruginosa [18]) [%] | also measured
CC(C)(O/N=C(\C(=O)N[C@@H]1C(=O)N2C(C(=O)[O-])=C(C[n+]3ccccc3)CS[C@H]12)c1csc(N)n1)C(=O)O [CEFTAZIDIME] | 3.3 | 2 (≈ 3.66 µM) | 8 (≈ 14.6 µM) | 1 (≈ 1.83 µM) | 2 (≈ 3.66 µM) | 8 (≈ 14.6 µM) | 2 (≈ 3.66 µM) | 2 (≈ 3.66 µM) | 8 (≈ 14.6 µM) | 2 (≈ 3.66 µM) | 4 (≈ 7.32 µM) | 4 (≈ 7.32 µM) | 2 (≈ 3.66 µM) | 32 (≈ 58.5 µM) | 2 (≈ 3.66 µM) | 16 (≈ 29.3 µM) | 8 (≈ 14.6 µM) | 16 (≈ 29.3 µM) | 90 | 
C[C@H]1[C@H](NC(=O)/C(=N\OC(C)(C)C(=O)O)c2csc(N)n2)C(=O)N1S(=O)(=O)O [AZTREONAM] |  |  |  |  |  |  |  |  |  |  | 8 (≈ 18.4 µM) |  |  |  |  |  | 8 (≈ 18.4 µM) |  |  | 
CC1(C)S[C@@H]2[C@H](NC(=O)[C@H](C(=O)O)c3ccsc3)C(=O)N2[C@H]1C(=O)O [TICARCILLIN] | 10.8 | 32 (≈ 83.2 µM) | 256 (≈ 666 µM) | 16 (≈ 41.6 µM) | 16 (≈ 41.6 µM) | 128 (≈ 333 µM) | 16 (≈ 41.6 µM) | > 256 | > 256 | > 256 | 128 (≈ 333 µM) | 128 (≈ 333 µM) | 128 (≈ 333 µM) | > 256 | 128 (≈ 333 µM) | 128 (≈ 333 µM) | > 256 | 64 (≈ 166 µM) | 77.5 | MIC (Pseudomonas aeruginosa [19]): 16 µg/mL (≈ 41.6 µM)
C[C@@H](O)[C@H]1C(=O)N2C(C(=O)O)=C(SCCNC=N)C[C@H]12 [IMIPENEM ANHYDROUS] | 10.8 | 2 (≈ 6.68 µM) | 16 (≈ 53.4 µM) | 1 (≈ 3.34 µM) | 8 (≈ 26.7 µM) | 16 (≈ 53.4 µM) | 8 (≈ 26.7 µM) | 64 (≈ 214 µM) |  |  |  | 4 (≈ 13.4 µM) |  |  |  |  |  | 8 (≈ 26.7 µM) | 82.5 | 
O=C(O)c1cn(C2CC2)c2cc(N3CCNCC3)c(F)cc2c1=O [CIPROFLOXACIN] |  |  |  |  |  |  |  |  |  |  |  |  |  |  |  |  |  |  |  | MIC (Pseudomonas aeruginosa [20]): 16 µg/mL (≈ 48.3 µM)
